A short description of this series: Toxicity liver stage against HepG2, at 10uM. It is filed as cell-based. Details: test concentration 10 uM, cell line HepG2-A16-CD81EGFP. Conditions: human, HepG2-A16-CD81EGFP cells; read-out: INHIBITION
Put shortly:
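Uninfected HepG2-A16-CD81EGFP cells, 3 × 10^3 per well, 1536-well, plated on prespotted compound at 10 μM final, parasite-free screening media added to match infected plates; puromycin 10 μM positive, DMSO 0.5% negative; run in parallel with 48 h PbLuc assay at 37 °C, 5% CO2; viability by CellTiter-Glo luminescence, normalized to controls.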

The structures appear in SMILES notation.

Take `CC(=O)N[C@@H]1CN(Cc2nnc(-c3ccccc3)o2)C[C@H]1C(C)C`: the cytotoxicity at 10 µM is -0.598%. The same measure for `CN(C)C(=O)c1ccc(OC2CCOCC2)cc1`: -2%. Then `O=C(NCc1cn2c(n1)CN(Cc1nccs1)CC2)C1CCC1`, with 4.61%. The same measure for `Cc1cc(C(=O)NCCC(C)C)ccc1NS(C)(=O)=O`: 7.04%.

As for `CCOCC(=O)Nc1nccn1Cc1ccccc1Cl`, the cytotoxicity at 10 µM is -0.678%. Then `c1ccc(Cn2cc(CNCC3CNc4ccnn4C3)cn2)cc1` (configuration not stated), with -11.6%; and `NC(=O)c1cccc(CNC(=O)NCCOc2ccc(F)c(F)c2)c1`, with 9.77%; and `O=C(c1[nH]nc2c1CCCC2)N1CCC(OCCN2CCCCC2)C1` (configuration not stated), with -4.52%. The same measure for `O=C(C1CCCCC1)N1CCC2(CC1)OCCO2`: 9.77%; for `CN1CCC(CCc2ccnc(NC(=O)c3ccccn3)c2)CC1`: -2.12%. As to `CCOCC(=O)N1CCC(c2nccn2Cc2cscn2)CC1`, the cytotoxicity at 10 µM is -5.58%. For `Cc1noc(C)c1CNC(=O)N(C1CC1)C(C)c1ccco1` (configuration not stated), the cytotoxicity at 10 µM worked out at 5.68%. The same measure for `CCCS(=O)(=O)C(C)C(=O)Nc1ccc2oc(C3CC3)nc2c1` (configuration not stated): 5.3%. The same measure for `CCn1cc(C(=O)N2CCCC(c3[nH]ncc3S(C)(=O)=O)C2)cn1` (configuration not stated): 8.42%.

On to `N#Cc1ccccc1N1CCN(C(=O)NCC(=O)N2CCCC2)CC1`, for which the cytotoxicity at 10 µM is -1.55%.

On to `Cc1ccc(N2C[C@H](C)[C@]3(CCN(c4cccnc4)C3=O)C2)nn1`, for which the cytotoxicity at 10 µM was -1.22%. `Cc1cc(F)ccc1C(=O)N1CCN(C)C2(CCC(=O)N(C)CC2)C1` (configuration not stated): the cytotoxicity at 10 µM stood at 4.78%. The same measure for `O=C(c1ncccn1)N1CCC[C@]2(C[C@H](OCC3CC3)CO2)C1`: -86%; for `CCn1ccnc1CN1CCN(Cc2cccnc2)CC1C` (configuration not stated): -0.191%; for `COCCNC(=O)[C@@H]1CN(c2cc(OC)ncn2)C[C@H]2OCC[C@H]21`: -3.06%. For the compound `Cc1noc([C@H]2COC[C@H]3CN(C(=O)Cc4ccc(F)cc4)C[C@H]32)n1`, the cytotoxicity at 10 µM was -21.1%.

For the compound `O=C([C@H](O)c1ccccc1)N1CCN(c2cccc(Cl)c2)C(=O)C1`, the cytotoxicity at 10 µM was -6.17%. For the compound `CCn1ncc2c1C(COC)CN(Cc1ccc(F)cc1)C2` (configuration not stated), the cytotoxicity at 10 µM came out at 12.4%. The same measure for `COCc1nc(CNC(=O)c2cc(C)c(C)[nH]c2=O)no1`: 4.19%; for `Cn1cc(CN2CCc3ncn(C)c3C2COCc2cccnc2)cn1` (configuration not stated): 6.86%.

On to `c1cncc(CN2Cc3nccn3CC(Cn3cncn3)C2)c1` (configuration not stated), for which the cytotoxicity at 10 µM was -136%.

Turning to `CNc1ncc(CN(C)C(=O)c2cccc(Cn3cccn3)c2)cn1`, the cytotoxicity at 10 µM turned out to be 1.32%. The same measure for `COc1ccc(C(=O)N2CCCC(n3nc(C)nc3C)C2)c(OC)c1` (configuration not stated): -18.2%. The same measure for `CCc1nsc(N2CCC3(CC2)OCCO3)n1`: 2.24%; for `CN1C[C@H]2CC[C@@H](CC1=O)N2C(=O)c1cc2ccccc2[nH]c1=O`: -7.66%; for `COC(=O)[C@H]1C[C@@H](O)CCN1S(=O)(=O)c1ccc(F)cc1F`: -3.01%. The same measure for `CCSCc1ccc(C(=O)N2CCCN(CC)CC2)cc1`: -5.95%; for `Cc1cccn2cc(CC(=O)N3CCCC(n4cncn4)C3)nc12` (configuration not stated): -7.31%. As for `Cc1noc(C)c1CCC(=O)Nc1ccn(C)n1`, the cytotoxicity at 10 µM was -2.4%. Then `CCCn1nc2c(cc1=O)CN(c1ncnc3sccc13)CC2`, with 49.4%; and `CC1CN(C)CCN1C(=O)Nc1nc(-c2ccco2)cs1` (configuration not stated), with -5.02%; and `CN(C(=O)CCNC(=O)NC1CCCCC1)c1ccccc1`, with -0.575%. The same measure for `COCC1CN(c2ncc(F)cn2)Cc2cnn(C)c21` (configuration not stated): 4.02%. Then `Cc1cc(NC(=O)CN(CC2CCOC2)C2CC2)no1` (configuration not stated), with 1.65%.

For the compound `CCn1cnnc1CNC(=O)c1ccc(Br)cc1F`, the cytotoxicity at 10 µM was -18.2%. Then `CCN(CC(=O)NC)C(=O)c1sc(Cc2ccccc2)nc1C`, with -6.37%; and `CN(C)CCNC(=O)c1cc(-c2cnc(N3CCOCC3)nc2)cn1C`, with -78.2%; and `Cc1csc(N2CCN(C(=O)c3cc(Cl)c[nH]3)CC2)n1`, with -2.82%.

As for `NC(=O)c1ccc(C(=O)N2CCCCC2C2OCCO2)cc1` (configuration not stated), the cytotoxicity at 10 µM is -0.966%. The same measure for `CC(C)c1cc(NC(=O)CN2CCCC2Cn2cccn2)on1` (configuration not stated): -8.35%. The same measure for `CCC(NC(=O)c1coc(COc2cccc(F)c2F)n1)C(=O)NC` (configuration not stated): 1.03%; for `Cc1ccc2nc(C)c(C)c(C(=O)NCCCn3ccnn3)c2c1`: 17.8%; for `Cc1nn(C)c(C)c1C1CCCN1CC(=O)Nc1cc(C(C)C)no1` (configuration not stated): 2.07%. For the compound `O=C(c1ccnnc1)N1CCn2cc(CN3CCCCC3)nc2C1`, the cytotoxicity at 10 µM is -74.9%. Then `O=C(C1CCOCC1)N1CC[C@@H]2[C@H]1CCC(=O)N2c1ccccc1`, with 5.5%.

Turning to `CCOc1cc(NC(=O)NCCn2cnnc2CC)ccc1C`, the cytotoxicity at 10 µM is -7.37%. The same measure for `CCCN1CCC(c2nc3ccc(NCc4cccnc4)cn3n2)CC1`: -121%; for `O=c1c2cccc(C(F)(F)F)c2ncn1C1CCNC1` (configuration not stated): -38.3%; for `Cc1nnc([C@H]2CC[C@@H]3[C@@H](CCN3CC3CCOCC3)O2)o1`: 10.1%.

With `CC(C)(O)CN1CCN(C(=O)COCC(F)(F)F)CC1`, the cytotoxicity at 10 µM was -12.9%.

With `O=C(Nc1cn[nH]c1)NC1CCN(c2ccccc2OC(F)F)C1` (configuration not stated), the cytotoxicity at 10 µM turned out to be 26.1%. Then `CC(=O)c1cccc(NC(=O)C2CN(S(=O)(=O)C3CC3)C2)c1`, with 3.62%; and `CN(C)CCNCCC(c1ccccc1)C1CCOC(C)(C)C1` (configuration not stated), with -5.67%.

Consider `Cn1ccc(CN2CCC(OCCc3ccccc3)CC2)cc1=O`, for which the cytotoxicity at 10 µM was -4.43%.

Regarding `COc1nc2ccccc2cc1CN1CCCC(CNC(C)=O)C1` (configuration not stated), the cytotoxicity at 10 µM was found to be 1.9%.

Take `CCc1[nH]c2c(CNc3nccc(N)n3)cc(C)cc2c1C`: the cytotoxicity at 10 µM turned out to be 3.4%. The same measure for `Nc1ncc(-c2ccc(Cl)cc2)c(C2CCCNC2)n1` (configuration not stated): -7.64%.

On to `CSCC(=O)N1CCCCC1Cn1cc(C)cn1` (configuration not stated), for which the cytotoxicity at 10 µM was -8.24%. With `COc1cccc(-c2n[nH]cc2-c2nc(CC3CCN(C)CC3)no2)c1`, the cytotoxicity at 10 µM was -9.98%. The same measure for `CC(C)Cn1cc(NC(=O)NC(C)(C)c2nccs2)cn1`: 7.44%; for `CCCN1CC(NC(=O)Nc2nc(C)n(C(C)C)n2)CC1=O` (configuration not stated): -3.04%; for `CNc1cc(C)nc(-c2cc(NC)nc3[nH]ccc23)n1`: -3.92%.

`O=C(NCc1ccccn1)[C@@H]1CC[C@@H]2[C@@H](CCN2c2ncc(F)cn2)O1`: the cytotoxicity at 10 µM was -74.8%. Turning to `Cn1cnnc1C1CCCN(C(=O)c2cc(Cl)c(Cl)n2C)C1` (configuration not stated), the cytotoxicity at 10 µM was -4.9%. The same measure for `Cc1cc(C)n(CC2CCCN2C(=O)Cc2cn3ccsc3n2)n1` (configuration not stated): -12.5%. On to `CC1CCN(C(=O)C2CCCN(C(=O)Nc3ccccn3)C2)CC1` (configuration not stated), for which the cytotoxicity at 10 µM is -2.98%. As to `c1ccc(OC2CCCC2)c(CNC2CCc3ncnn3C2)c1` (configuration not stated), the cytotoxicity at 10 µM is -5.43%.

Take `COc1ccc2c(c1)OCC(CNC(=O)c1cnc(NC(C)C)nc1)C2` (configuration not stated): the cytotoxicity at 10 µM is -5.07%. Then `NC(=O)NC(CC(=O)NCCc1cccc(F)c1)c1ccccc1` (configuration not stated), with -0.862%.

With `CC(=O)N(Cc1noc(C)n1)C1CCN(Cc2ccccc2C#N)C1` (configuration not stated), the cytotoxicity at 10 µM is -1.76%. Then `Cc1cc(CN2CCC(CNS(=O)(=O)c3c(C)noc3C)CC2)c(C)o1`, with 5.81%; and `CC(C)c1noc(CS(=O)(=O)CC(=O)NCCOc2ccccc2)n1`, with -10%; and `CN(Cc1ccc(Cl)c(F)c1)C(=O)c1ccncc1F`, with 3.31%. On to `COC(=O)c1cccc(C2CNCCN2C)c1` (configuration not stated), for which the cytotoxicity at 10 µM is 0.5%.

As to `COCC(=O)Nc1ccnn1-c1ccc(Cl)cc1`, the cytotoxicity at 10 µM amounted to 2.18%. The same measure for `Cn1cc(CN2CC[C@H]3C[C@@H](c4nc(C5CC5)cs4)O[C@@H]3C2)cn1`: 8.84%; for `CS(=O)(=O)NCC1CCCN(Cc2ccccc2F)C1` (configuration not stated): -3.65%; for `CCS(=O)(=O)c1ccc2c(c1)OCCO2`: -1.38%. The same measure for `OCC1(CC2CC2)CCCN(Cc2ccc(C(F)(F)F)nc2)C1` (configuration not stated): -5.96%.

As for `COCC(c1cccc(C(F)(F)F)c1)N(C)C(=O)c1ccccn1` (configuration not stated), the cytotoxicity at 10 µM is -12%.

On to `O=C1CNc2ncnc(Nc3cnn(Cc4cccc(F)c4)c3)c2N1`, for which the cytotoxicity at 10 µM amounted to 4.67%. The same measure for `CCS(=O)(=O)NCCNC(=O)c1cnc(-c2ccccc2)nc1`: 13.8%. The same measure for `Cc1ccc(OCCN2CCC(c3ccnn3CCO)CC2)cc1`: -3.29%; for `CC(c1cccc(-c2ncccc2C#N)c1)N(C)C` (configuration not stated): -5.4%; for `Cc1ncc(CNC(=O)N(CCCO)C2CCc3ccccc32)s1` (configuration not stated): -12.9%. Then `Cc1nc(-c2ccco2)ccc1C(=O)NCCCN1CCOCC1`, with -4.02%; and `CCS(=O)(=O)N1CCCn2nnc(Cn3cccc3)c2C1`, with 9.77%; and `CC(C)N(C)Cc1nnc2n1CCN(Cc1ccncc1)CC2`, with -2.42%. As for `Cc1cc(C(=O)Cn2cnnc2[S+](C)[O-])cc(C)c1F` (configuration not stated), the cytotoxicity at 10 µM was determined as 4.31%. The same measure for `CCC(C)NC(=O)c1ccc(-c2ccco2)[nH]c1=O` (configuration not stated): -5.05%. The same measure for `Cc1cnn(CCNCc2nc(CNC(=O)c3ccccc3)no2)c1`: -5.92%; for `Cc1noc(C)c1CN1CCc2ncnc(-c3ccncc3)c2CC1`: -87%.
